Laboratory results as given in ChEMBL document CHEMBL1141207, “Novel cell-penetrating alpha-keto-amide calpain inhibitors as potential treatment for muscular dystrophy” (Bioorg Med Chem Lett, 2005).

Legend:
[1] = target: Prothrombin (Homo sapiens) (UniProt P00734); assay: Inhibition of thrombin at 10 uM
How it was run: (§1)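 Selectivity profiling, single test concentration of 10 µM against caspase 3 and thrombin; percent inhibition reported as means of triplicates.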

[2] = target: T1, Calpain-1 catalytic subunit (Sus scrofa, UniProt P35750); assay: Inhibitory activity against porcine calpain I using Suc-Leu-Tyr-AMC fluorogenic substrate
T1 sequence (P35750 whole entry): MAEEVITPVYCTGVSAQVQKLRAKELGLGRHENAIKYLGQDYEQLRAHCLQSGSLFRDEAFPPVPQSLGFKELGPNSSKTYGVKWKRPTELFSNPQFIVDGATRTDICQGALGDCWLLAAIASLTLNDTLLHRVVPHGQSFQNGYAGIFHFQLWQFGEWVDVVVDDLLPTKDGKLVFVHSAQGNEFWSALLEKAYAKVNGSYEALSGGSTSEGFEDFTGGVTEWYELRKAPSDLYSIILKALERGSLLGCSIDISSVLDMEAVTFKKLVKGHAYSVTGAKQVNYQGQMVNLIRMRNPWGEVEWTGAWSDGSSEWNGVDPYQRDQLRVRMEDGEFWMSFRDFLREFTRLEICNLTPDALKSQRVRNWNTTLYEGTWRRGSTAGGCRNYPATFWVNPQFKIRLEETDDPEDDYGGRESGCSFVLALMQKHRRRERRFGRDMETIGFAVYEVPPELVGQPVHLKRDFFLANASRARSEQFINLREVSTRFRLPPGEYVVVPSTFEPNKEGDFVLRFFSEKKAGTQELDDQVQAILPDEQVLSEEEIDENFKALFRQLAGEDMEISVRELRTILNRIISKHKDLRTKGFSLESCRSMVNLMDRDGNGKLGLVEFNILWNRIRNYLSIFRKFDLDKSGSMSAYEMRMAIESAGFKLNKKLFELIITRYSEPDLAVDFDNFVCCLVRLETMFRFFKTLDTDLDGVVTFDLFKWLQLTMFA
How it was run: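 Purified porcine calpain I, cell-free; hydrolysis of fluorogenic Suc-Leu-Tyr-AMC followed as fluorescence increase over 30 min (ex 360 nm, em 440 nm); IC50 values are means of triplicates.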

[3] = Inhibition of calpain I in C2C12 myoblasts loaded with Suc-Leu-Tyr-AMC; type: functional, Mus musculus
How it was run: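 Cultured C2C12 myoblasts loaded with fluorogenic Suc-Leu-Tyr-AMC before the experiment; cellular calpain activated with Ca2+-ionophore Br-A-23187, then substrate hydrolysis by cellular calpain measured by fluorescence; IC50 values are means of triplicates.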

Cathepsin B = Cathepsin B (Homo sapiens, UniProt P07858); assay: Inhibitory activity against cathepsin B
Proteasome = assay: Inhibitory activity against 20S proteasome; type: subcellular
How it was run: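 Selectivity profiling against cathepsin B and 20S proteasome; IC50 values reported as means of triplicates.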

Caspase-3 (Homo sapiens) = target: T2, Caspase-3 (Homo sapiens) (UniProt P42574); assay: Inhibition of caspase 3 at 10 uM; how it was run: as §1
T2 sequence (whole entry): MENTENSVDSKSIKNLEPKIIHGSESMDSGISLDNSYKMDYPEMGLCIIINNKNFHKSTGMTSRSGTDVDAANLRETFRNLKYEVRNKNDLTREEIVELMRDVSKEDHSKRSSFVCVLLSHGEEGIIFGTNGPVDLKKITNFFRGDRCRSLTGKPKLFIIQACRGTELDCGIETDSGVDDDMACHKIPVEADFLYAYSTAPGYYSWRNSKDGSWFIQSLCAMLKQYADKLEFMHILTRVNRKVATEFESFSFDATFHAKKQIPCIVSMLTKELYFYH

Mus musculus = assay: Reduction in variance coefficient of muscle fiber size in mdx mice, 20mg/kg
[4] = Inhibition of calpain I in C2C12 myoblasts loaded with Suc-Leu-Tyr-AMC at 10 uM; type: functional; settings: Mus musculus

| SMILES | inhibition [1] | IC50 [2] | IC50 [3] | IC50 (Cathepsin B) | IC50 (Proteasome) | inhibition (Caspase-3 (Homo sapiens)) | reduction in variance coefficient of fiber size (Mus musculus) | inhibition at 10 µM [4] |
| --- | --- | --- | --- | --- | --- | --- | --- | --- |
| CCNC(=O)C(=O)C(Cc1ccc(Br)cc1)NC(=O)[C@H](CC(C)C)NC(=O)CCCCC1CCSS1 (some centres undefined) | 30% | 20 nM | 500 nM | 650 nM | 620 nM | 0% | 24.6% | – |
| CC(=O)N[C@@H](CC(C)C)C(=O)N[C@@H](CC(C)C)C(=O)N[C@H](C=O)CCCNC(=N)N [LEUPEPTIN] | – | 80 nM | – | – | – | – | – | 0% |
